Screens from PubChem BioAssay.
Rows were chosen to be rich in hits. Some 3.5% of all compounds tested hit in one or more screens of this group.
MrgX1 allo act = positive allosteric modulators of MrgX1, primary screen, HEK293 cells, Fluo-4 calcium flux. Mas-related G-protein coupled receptor member X1 (Homo sapiens), Q96LB2. FDSS; stronger effect = higher value. B-score at 10 µM. 310,000 compounds, 0.63% hits. AID 588675, 2011;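 active = plate-corrected calcium response at least 3 library SD above typical, normal starting fluorescence, not activating the receptor alone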;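 also: compound read alongside a low EC10 to EC30 dose of BAM8-22 agonist; peak minus trough fluorescence over baseline measured at the second addition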
Target sequence (Q96LB2 whole entry, looked up): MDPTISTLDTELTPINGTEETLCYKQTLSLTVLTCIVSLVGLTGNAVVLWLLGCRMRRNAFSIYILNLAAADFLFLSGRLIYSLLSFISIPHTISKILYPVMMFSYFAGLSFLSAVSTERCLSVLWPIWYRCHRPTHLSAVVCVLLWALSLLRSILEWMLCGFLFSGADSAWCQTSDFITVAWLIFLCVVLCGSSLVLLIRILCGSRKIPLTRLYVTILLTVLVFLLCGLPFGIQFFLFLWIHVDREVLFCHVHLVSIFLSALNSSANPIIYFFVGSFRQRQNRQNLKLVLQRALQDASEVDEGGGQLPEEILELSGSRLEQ
RGS4 inh = RGS4 inhibitors, primary screen, cell-based, HEK293 M3R inducible RGS4, calcium flux; Regulator of G-protein signaling 4 (Homo sapiens), P49798; Fluo-4 calcium flux; stronger effect = higher value; triggered by carbachol at its EC20; B-score at 10 µM; 310,000 compounds, 0.45% hits;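 active = B-score, a plate-corrected calcium signal, over three deviations above library mean, with baseline fluorescence within five deviations of library mean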;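 also: RGS4 expression induced by doxycycline in cells with stable M3 receptor; B-score is computed from the integrated fluorescence ratio over baseline after carbachol; higher B-score means a larger calcium signal and so more RGS4 inhibition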
Target sequence (P49798 whole entry, looked up): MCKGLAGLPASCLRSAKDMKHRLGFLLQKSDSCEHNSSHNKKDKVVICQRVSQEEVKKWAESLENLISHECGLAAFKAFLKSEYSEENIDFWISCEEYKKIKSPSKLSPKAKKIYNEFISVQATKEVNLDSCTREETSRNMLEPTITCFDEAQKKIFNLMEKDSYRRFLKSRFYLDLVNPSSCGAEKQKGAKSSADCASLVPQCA
RGS4 act = RGS4 potentiators or activators, primary screen, cell-based, HEK293 M3R inducible RGS4, calcium flux. carbachol calcium flux Fluo4; stronger effect = lower value. B-score at 10 µM. 310,000 compounds, 0.92% hits. AID 463111, 2010;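 active = B-score of the integrated calcium signal more than 4 SD below the library mean, with starting fluorescence not abnormally high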;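 also: negative B-score means reduced calcium response which marks RGS4 activation or potentiation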
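Detection: kinetic calcium fluorescence imaging with Fluo4-AM dye, 2 µM / Material: HEK293 cells with stable M3R and inducible RGS4 / Schedule: recording 10 s baseline at 1 Hz, 100 s post-agonist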
MrgX1 antag = antagonists of human MrgX1 receptor, primary screen, HEK293 cells, Fluo-4 calcium flux | Mas-related G-protein coupled receptor member X1 (Homo sapiens), Q96LB2 | BAM8-22 antagonism; stronger effect = lower value | B-score at 10 µM | 310,000 compounds, 1.3% hits;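 active = calcium-response B-score plate-corrected more than 3 library SD below zero, starting fluorescence within 5 deviations, no agonist response on first addition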;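 also: peak minus trough fluorescence over baseline after final BAM8-22 challenge near maximal dose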
MrgX1 agonist = agonists of human MrgX1 receptor, primary screen, HEK293 cells, Fluo-4 calcium flux. 310,000 compounds, 0.44% hits. B-score at 10 µM. Fluo-4 calcium fluorescence, agonist mode; stronger effect = higher value;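 active = calcium response B-score plate-corrected fluorescence ratio at least 3 library SD, with starting fluorescence B-score inside 5 SD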
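Test system: HEK293 cells stably expressing human MrgX1 receptor; amount: 15,000 cells per well; doses: compound delivered in addition one of three; times: overnight plating before 1 h dye loading; detection: Fluo-4 NW calcium-flux fluorescence, kinetic read; read-out basis: B-scored fluorescence response ratio; controls: positive and negative controls per plate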
Large screens that a line does not name were inactive; ! = not confirmed by another sample.

CN1CCC(N(C)S(=O)(=O)c2ccc(NC(=O)COc3ccc(F)cc3Cl)cc2)CC1	none
CC(=O)Nc1sc(N/N=C/c2ccc(C)cc2)nc1-c1ccc(C)cc1	none
CCc1nc(SCC(=O)NC2CCCC2)c2oc3ccccc3c2n1	none
CCCCn1c(=O)nc2n(-c3ccccc3)c3ccccc3cc-2c1=O	RGS4 act -9.7
C=CCn1c(SCc2ccc(C#N)cc2)nnc1-c1cccc(Cl)c1	none
C=C(C)CSc1nc2sc3c(c2c(=O)n1-c1ccc(C)cc1)CCN(C)C3	RGS4 act -10 (no result: MrgX1 allo act, MrgX1 antag, MrgX1 agonist)
CCOC(=O)C1CCN(C(=O)C2CCN(c3nc4ccc(OC)cc4s3)CC2)CC1	MrgX1 antag -5.5
COc1ccc(CNC(=O)C(C)n2nc(C)n3c(cc4occc43)c2=O)cc1 (stereo unspecified)	MrgX1 antag -8.1
CCC(C)(C)NC(=O)/C=C/c1cnc2ccccc2n1	MrgX1 antag -4.7
O=[N+]([O-])c1cc(C(F)(F)F)ccc1NCCOc1ccccc1	MrgX1 allo act 9.06
O=C1Nc2ccccc2/C1=C/c1cnc(-c2ccccc2)[nH]1	RGS4 act -7.01
COc1ccc(OC)c(/C=N/NC(=O)c2ccc(N(C)S(=O)(=O)c3ccccc3)cc2)c1	MrgX1 allo act 7.05
Nc1nonc1-n1nnc(C(=O)N/N=C/c2ccccn2)c1CNc1ccccc1	none
COC(=O)c1ccc(N)c(N=CC2=C(O)CC(C)(C)CC2=O)c1	MrgX1 agonist 27.1
O=C1OCCC1Sc1nc2cc(Cl)ccc2n1Cc1ccccc1 (stereo unspecified)	none
CCC[n+]1c(C)sc2c(OC)ccc(OC)c21	MrgX1 antag -5.5
Cc1ccc(S(=O)(=O)NCC(=O)NCC2CCCCC2)cc1C	none
CCN(CC)CCN(C(=O)C1=COCCO1)c1nc2c(OC)ccc(OC)c2s1	none
O=C(N/N=C/c1ccc(OC(F)F)cc1)c1cc[n+]([O-])cc1	MrgX1 antag -6
N#CC(c1ccc(Cl)cc1)c1ccc2c(C(F)(F)F)cc(C(F)(F)F)nc2n1 (stereo unspecified)	RGS4 act -8.07
O=C(Nc1ccc(S(=O)(=O)N2CCCCC2)cc1)c1ccc(CN2CCOCC2)cc1	MrgX1 antag -7.7
O=C1C2C3c4ccccc4C(c4ccccc43)C2C(=O)N1CN1CCOCC1 (stereo unspecified)	none
CCN1C(=O)/C(=C2\SC(=S)N(NC(=O)c3ccccc3O)C2=O)c2ccccc21	MrgX1 allo act 15
COc1cccc(N2CCc3c(C)nc4ccc(Cl)cc4c32)c1	RGS4 act -7.5
O=C(OCCOCCN=C1NS(=O)(=O)c2ccccc21)c1ccc(F)cc1	none
CCCCNC(=O)c1sc(=S)n2c1[nH]c(=O)c1ccccc12	MrgX1 agonist 63
CCOC(=O)[C@H]1[C@H]2COc3ccc(C)cc3[C@@H]2N2C(=O)c3cc(F)ccc3NC(=O)[C@@]12C	none (no result: RGS4 inh, RGS4 act)
COCCn1c(N)c(N(Cc2ccccc2)C(=O)COc2ccc(F)cc2Cl)c(=O)[nH]c1=O	none
COc1cc(/C=C2/C(=O)N(c3cccc(Br)c3)N=C2C)cc(OC)c1O	MrgX1 agonist 62.5
Cc1ccc(C(=O)OCC(=O)c2c[nH]c3ccccc23)cc1	none
Oc1cncc(Cc2ccccc2)c1	none
Cc1ccc(C(=O)NC(=S)NNC(=O)COc2ccccc2C)cc1	RGS4 act -8.7
COc1ccc(C2=NC(C)(C)Cc3cc(OC)c(OC)cc32)cc1	none
CC(C)COc1ccc(C(=O)Nc2ccc([N+](=O)[O-])cc2)cc1	none
O=C(NC(C(=O)N/N=C/c1ccncc1)c1n[nH]c(=O)c2ccccc12)c1ccccc1 (stereo unspecified)	none
Cc1ccc(NS(=O)(=O)c2cccc3nsnc23)cc1[N+](=O)[O-]	none
O=C(CSc1nc2ccccc2c(=O)n1-c1ccc(F)cc1F)c1c[nH]c2ccccc12	MrgX1 antag -5.08
O=C(NCc1ccc(F)cc1)C1CCCN(C(=O)Nc2ccc(F)cc2)C1 (stereo unspecified)	none
O=C1C(Cl)=C(N2CCCCCC2)C(=O)N1c1ccccc1	RGS4 act -7.4
COc1ccc(CC2=CC(=O)c3ccccc3C2=O)cc1	RGS4 inh 6.2
COc1cccc(-c2nn(C)c3sc(C(=O)N4CCOCC4)cc23)c1	none
CCOC(=O)Cn1nc(C)c(NC(=O)c2ccc(Br)o2)c1C	none
NC(=O)c1coc(-c2ccccc2)n1	RGS4 act -7.1
N#Cc1c(NC(=S)NC(=O)c2ccccc2)sc2c1CCN(CCc1ccccc1)C2	MrgX1 agonist 58
COc1ccc(NC(=O)C(=O)NNC(=O)C(C)Oc2ccc(Cl)cc2Cl)cc1 (stereo unspecified)	MrgX1 antag -6.2
COc1cc(/C=C(\C#N)c2ccccn2)cc(OC)c1O	MrgX1 agonist 51
COC(CNC(=O)[C@H](CSCc1ccccc1)N1Cc2ccccc2C1=O)OC	MrgX1 allo act 8.2
CNC(=O)COC(=O)/C=C/c1cccs1	MrgX1 allo act 6.5
CCOC(=O)C1CCCN(CCC(=O)Nc2cc(OC)ccc2OC)C1 (stereo unspecified)	none
Cc1cc(=O)oc2cc(OCC(=O)OCC(=O)Nc3c(C)n(C)n(-c4ccccc4)c3=O)ccc12	MrgX1 antag -8.8
O=C(c1ccc(Cn2cc(Cl)c([N+](=O)[O-])n2)cc1)N1CCN(Cc2ccccc2)CC1	none
NC(=O)Cn1nc([N+](=O)[O-])nc1Oc1ccccc1C(=O)N1CCOCC1	MrgX1 antag -4.6
CN1CCN(CC#CCC(O)(c2ccccc2)C2CCCC2)CC1 (stereo unspecified)	RGS4 act -7.5
CC(C)(C)c1cc(C2=CSC3=NCCN23)cc(C(C)(C)C)c1O	RGS4 act -8.1
CCCN1C(=O)C(NC(C)=O)c2ccccc21 (stereo unspecified)	none
CCOc1ccc(NC(=O)C(CC(=O)O)Cc2ccc(C)cc2)cc1 (stereo unspecified)	none
CCOC(=O)CSc1nc2c(sc(=S)n2-c2ccccc2OC)c(=O)n1Cc1ccco1	MrgX1 agonist 40
